Experimental data as given in ChEMBL document CHEMBL3352463, “Brain-penetrant, orally bioavailable microtubule-stabilizing small molecules are potential candidate therapeutics for Alzheimer's disease and related tauopathies” (J Med Chem, 2014).
Active and inactive are the calls of the source. The rule behind the calls is not given here.

Experiments:
[1] = system: QBI293; experiment: Induction of microtubule stabilization in human QBI293 cells assessed as increase in acetylated alpha-tubulin at 1 uM after 4 hrs by ELISA relative to vehicle treated control; type: cell-based
How it was run: (§1)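 QBI293 cells exposed to compound at 1 μM. Acetylated α-tubulin expressed as fold-change over vehicle-treated cells and over cells given 0.1 μM cevipabulin as positive control. Significance by two-tailed t-test.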

[2] = system: QBI293; experiment: Induction of microtubule stabilization in human QBI293 cells assessed as increase in acetylated alpha-tubulin at 100 nM after 4 hrs by immunofluorescence assay relative to control; type: cell-based
How it was run: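 QBI293 cells incubated 4 h with test compound (100 nM), colchicine (1 μM) or no compound; acetylated α-tubulin visualized by immunofluorescence to assess microtubule number/organization.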

[3] = molecular target: ATP-dependent translocase ABCB1 (Homo sapiens, UniProt P08183); experiment: Inhibition of human P-glycoprotein expressed in NCI/ADR-RES cells assessed as reduction of calcein-AM transport after 20 mins by fluorescence assay; type: cell-based
[4] = Drug level in CD1 mouse brain at 5 mg/kg, ip after 1 hr by LC-MS/MS system; type: ADME, organism-based; design: dose 5 mg/kg, route intraperitoneal; conditions: read-out: Drug uptake
How it was run: (§2)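 2-month-old CD1 mice (about 20 g) given 5 mg/kg ip; brain and plasma sampled at 1 h. Hemispheres sonicated in 10 mM ammonium acetate pH 5.7 (1:2 w/v); plasma from EDTA blood spun 4500g, 10 min, 4 °C. Acetonitrile extraction, then UPLC-MS/MS in positive ESI MRM mode. Quantified against spiked standard curves at 0.005–5 μM in matching matrix.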

[5] = Drug level in CD1 mouse plasma at 5 mg/kg, ip after 1 hr by LC-MS/MS system; type: ADME, organism-based; design: dose 5 mg/kg, route intraperitoneal; how it was run: as §2
[6] = Ratio of drug level in brain to plasma in CD1 mouse at 5 mg/kg, ip after 1 hr by LC-MS/MS system
[7] = system: QBI293; experiment: Induction of microtubule stabilization in human QBI293 cells assessed as increase in acetylated alpha-tubulin at 1 uM after 4 hrs by ELISA relative to 0.1 uM treated triazolopyrimidines cevipabulin; type: cell-based; how it was run: as §1
[8] = system: Mus musculus; experiment: Induction of microtubule stabilization in wild type mouse assessed as increase in acetylated alpha-tubulin level in brain at 1 mg/kg, ip after 4 to 6 days; type: functional, organism-based; design: dose 1 mg/kg
How it was run: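 Wild-type mice (n = 3 per group) dosed 1 mg/kg ip once daily for 4 or 6 days; acetylated α-tubulin measured in brain homogenates, expressed relative to controls; significance by ANOVA with Dunnett's multiple comparison test.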

[9] = Ratio of AUC for drug level in brain to plasma in CD1 mouse at 5 mg/kg, ip after 1 hr by LC-MS/MS system; type: ADME, organism-based; design: dose 5 mg/kg, route intraperitoneal; conditions: brain and plasma, read-out: Ratio AUC
How it was run: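 2-month-old CD1 mice given 5 mg/kg ip; brain hemispheres (homogenized 1:2 w/v in 10 mM ammonium acetate pH 5.7) and EDTA plasma collected over a 16 h time course. Acetonitrile-precipitated supernatants quantified by LC-MS/MS (MRM, positive ESI) with spiked standard curves 0.005–5 μM.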

[10] = Ratio of AUC for free drug level in brain to plasma in CD1 mouse at 5 mg/kg, ip after 1 hr by LC-MS/MS system; type: ADME, organism-based; design: dose 5 mg/kg, route intraperitoneal; conditions: brain and plasma
[11] = Elimination half life in CD1 mouse plasma at 5 mg/kg, ip after 1 hr by LC-MS/MS system; type: ADME, organism-based; design: dose 5 mg/kg, route intraperitoneal; conditions: read-out: beta t1/2 (converted)
How it was run: (§3)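 Female? no—2-month-old CD1 mice (20 g average) given 5 mg/kg ip; plasma (EDTA blood, centrifuged 4500g, 10 min, 4 °C) and brain hemispheres (homogenized in 10 mM ammonium acetate pH 5.7) sampled over 16 h. Acetonitrile extraction, LC-MS/MS by MRM against spiked standard curves (0.005–5 μM). Half-life from elimination rate constant, slope of ln concentration vs time at 4, 8 and 16 h.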

[12] = Elimination half life in CD1 mouse brain at 5 mg/kg, ip after 1 hr by LC-MS/MS system; type: ADME, organism-based; design: dose 5 mg/kg, route intraperitoneal; conditions: read-out: beta t1/2 (converted); how it was run: as §3
[13] = Ratio of drug level in brain to plasma in CD1 mouse at 5 mg/kg, ip after 1 hr by LC-MS/MS system; type: ADME, organism-based; design: dose 5 mg/kg, route intraperitoneal; conditions: brain and plasma, read-out: BPR
How it was run: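 CD1 mice (2 months, about 20 g) dosed 5 mg/kg ip; brain and plasma taken at 1 h. Each extracted with acetonitrile and measured by LC-MS/MS MRM against matrix standard curves (0.005–5 μM). Value is the brain concentration divided by the plasma concentration.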

[14] = system: QBI293; experiment: Induction of microtubule stabilization in human QBI293 cells assessed as increase in acetylated alpha-tubulin at 0.1 uM after 4 hrs by ELISA relative to vehicle treated control; type: cell-based

ATP-dependent translocase ABCB1, sequence (P08183 whole entry): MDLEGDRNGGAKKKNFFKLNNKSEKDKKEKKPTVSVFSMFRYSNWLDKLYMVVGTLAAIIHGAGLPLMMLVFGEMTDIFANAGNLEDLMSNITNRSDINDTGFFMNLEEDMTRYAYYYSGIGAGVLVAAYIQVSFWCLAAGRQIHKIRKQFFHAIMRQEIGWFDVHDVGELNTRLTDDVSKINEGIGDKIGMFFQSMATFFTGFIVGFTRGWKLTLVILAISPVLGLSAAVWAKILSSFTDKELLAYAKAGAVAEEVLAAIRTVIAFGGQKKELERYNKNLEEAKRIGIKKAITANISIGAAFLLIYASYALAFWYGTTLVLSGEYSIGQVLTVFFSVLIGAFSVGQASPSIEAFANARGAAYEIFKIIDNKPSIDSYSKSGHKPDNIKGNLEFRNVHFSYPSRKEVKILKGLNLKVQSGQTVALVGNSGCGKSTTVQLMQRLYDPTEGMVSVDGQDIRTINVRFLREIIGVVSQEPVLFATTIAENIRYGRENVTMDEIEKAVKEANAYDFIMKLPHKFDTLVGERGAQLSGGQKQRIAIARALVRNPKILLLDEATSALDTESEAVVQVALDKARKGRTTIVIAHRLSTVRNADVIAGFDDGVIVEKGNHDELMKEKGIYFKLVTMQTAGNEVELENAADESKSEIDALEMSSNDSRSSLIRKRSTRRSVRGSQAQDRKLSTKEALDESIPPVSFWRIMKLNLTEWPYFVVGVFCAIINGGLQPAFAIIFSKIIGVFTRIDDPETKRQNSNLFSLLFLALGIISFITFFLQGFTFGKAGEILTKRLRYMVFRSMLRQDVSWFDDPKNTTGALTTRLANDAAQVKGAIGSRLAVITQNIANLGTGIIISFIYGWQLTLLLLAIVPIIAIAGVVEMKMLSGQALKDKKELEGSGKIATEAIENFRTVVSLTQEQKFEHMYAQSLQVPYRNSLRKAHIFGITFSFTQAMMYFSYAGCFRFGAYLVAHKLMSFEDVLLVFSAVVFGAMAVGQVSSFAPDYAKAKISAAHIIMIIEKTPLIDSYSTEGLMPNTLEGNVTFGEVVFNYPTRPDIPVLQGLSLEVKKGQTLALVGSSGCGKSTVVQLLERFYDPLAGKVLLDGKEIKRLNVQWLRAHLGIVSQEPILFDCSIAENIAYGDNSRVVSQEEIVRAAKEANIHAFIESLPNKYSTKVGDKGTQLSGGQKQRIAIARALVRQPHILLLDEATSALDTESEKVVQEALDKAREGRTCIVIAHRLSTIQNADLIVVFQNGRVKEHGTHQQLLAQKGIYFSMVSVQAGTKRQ

With Fc1cc(F)c(-c2c(Cl)nc(-c3ccccn3)nc2NCC(F)(F)F)c(F)c1 the fold change (FC) [1] was 1.6.

With NS(=O)(=O)c1ccc(NC(NC(=O)c2ccc(Br)cc2)C(Cl)(Cl)Cl)cc1 (configuration not stated) the fold change (FC) [1] was 1.

With CNCCCOc1cc(F)c(-c2c(Cl)nc3ncnn3c2N[C@@H](C)C(F)(F)F)c(F)c1 [CEVIPABULIN] the Activity [2] was “Active”, the “inhibition (INH)” value [3] was “Not Active” and the concentration at 1 h [4] was 92 nM. For the same compound, the concentration at 1 h [5] was 2500 nM and the BPR [6] was 0.037.

Work on CC(=O)NCCCOc1cc(F)c(-c2c(Cl)nc3ncnn3c2N[C@@H](C)C(F)(F)F)c(F)c1 yielded a fold change (FC) [1] of 4.5 and a fold change (FC) [7] of 1.5.

In the case of CC(C)Nc1nc2nccnc2c(Cl)c1-c1c(F)cc(F)cc1F, the fold change (FC) [1] is reported as 1.

For COc1ccccc1N1CCN(C(=O)c2cc(=O)c3cc(C)cc(C)c3o2)CC1, the fold change (FC) [1] was 0.9.

For C[C@H](Nc1nc(-c2ccccn2)nc(Cl)c1-c1c(F)cc(F)cc1F)C(F)(F)F, the fold change (FC) [1] was 4.2, the fold change (FC) [7] was 0.9 and the concentration at 1 h [4] was 1500 nM. For the same compound, the concentration at 1 h [5] was 4300 nM.

C[C@H](Nc1c(-c2c(F)cc(OCCCO)cc2F)c(Cl)nc2ncnn12)C(F)(F)F gave a fold change (FC) [1] of 10.1, a fold change (FC) [7] of 1.2 and a concentration at 1 h [4] of 78 nM. It also gave a concentration at 1 h [5] of 29 nM and a BPR [6] of 2.8.

CC(C)Nc1c(-c2c(F)cc(F)cc2F)c(Cl)nc2nccnc12 gave a fold change (FC) [1] of 1.

In the case of C[C@H](Nc1nc(-c2cnccn2)nc(Cl)c1-c1c(F)cc(F)cc1F)C(F)(F)F, the Activity [8] is reported as “Active”, the fold change (FC) [1] is reported as 2.7 and the fold change (FC) [7] is reported as 0.9. For the same compound, the “inhibition (INH)” value [3] was “Not Active”, the concentration at 1 h [4] was 2900 nM and the concentration at 1 h [5] was 5000 nM. It also gave a Kp at 1 h [9] of 0.72, a Kp uu at 1 h [10] of 1.7 and a half-life [11] of 15 h. For the same compound, the half-life [12] was 15 h.

For C[C@H](Nc1c(-c2c(F)cc(OCCCN3CCOCC3)cc2F)c(Cl)nc2ncnn12)C(F)(F)F, the fold change (FC) [1] was 4.1, the fold change (FC) [7] was 1.2 and the concentration at 1 h [4] was 600 nM. For the same compound, the concentration at 1 h [5] was 1200 nM and the BPR [6] was 0.49.

With Cc1nnc(Cl)c(-c2c(F)cc(F)cc2F)c1-c1ccc(Cl)s1 the fold change (FC) [1] was 1.3.

C[C@H](Nc1c(-c2c(F)cc(OCCCNc3ccccc3)cc2F)c(Cl)nc2ncnn12)C(F)(F)F gave a fold change (FC) [1] of 1, a concentration at 1 h [4] of 120 nM and a concentration at 1 h [5] of 75 nM. The BPR [6] was 1.6.

With CC(=O)N(C)CCCOc1cc(F)c(-c2c(Cl)nc3ncnn3c2N[C@@H](C)C(F)(F)F)c(F)c1 the fold change (FC) [1] was 1.3, the concentration at 1 h [4] was 20 nM and the concentration at 1 h [5] was 200 nM. The BPR [6] was 0.15.

In the case of C[C@H](Nc1nc(-c2cnccn2)nc(Cl)c1-c1c(F)cc(OCCCN(C)C)cc1F)C(F)(F)F, the fold change (FC) [1] is reported as 4.1, the fold change (FC) [7] is reported as 0.5 and the concentration at 1 h [4] is reported as 860 nM. It also gave a concentration at 1 h [5] of 2500 nM and a BPR [6] of 0.35.

C[C@H](Nc1c(-c2c(F)cc(OCCCCl)cc2F)c(Cl)nc2ncnn12)C(F)(F)F gave a fold change (FC) [1] of 1.2, a concentration at 1 h [4] of 160 nM and a concentration at 1 h [5] of 178 nM. It also gave a BPR [6] of 0.88.

Work on C[C@H](Nc1c(-c2c(F)cc(OCCCF)cc2F)c(Cl)nc2ncnn12)C(F)(F)F yielded a fold change (FC) [1] of 1.4.

C[C@H](Nc1c(-c2c(F)cc(OCCCNC(=O)C(C)(C)C)cc2F)c(Cl)nc2ncnn12)C(F)(F)F gave a fold change (FC) [1] of 2.4, a fold change (FC) [7] of 0.7 and a concentration at 1 h [4] of 170 nM. The concentration at 1 h [5] was 1500 nM and the Kp at 1 h [13] was 0.12.

For Cc1nnc(Cl)c(-c2c(F)cc(F)cc2F)c1-c1ccc(Cl)cc1, the fold change (FC) [1] was 1.5.

CN(C)CCCOc1cc(F)c(-c2c(Cl)nc(-c3ccccn3)nc2NCC(F)(F)F)c(F)c1 gave a fold change (FC) [1] of 0.9.

With C/C1=C/C[C@@H](/C(C)=C/c2csc(C)n2)OC(=O)C[C@H](O)C(C)(C)C(=O)[C@H](C)[C@@H](O)[C@@H](C)CCC1 [EPOTHILONE D] the Activity [2] was “Active” and the “inhibition (INH)” value [3] was “Active”.

CC(C)c1cccc(C(C)C)c1N1C(=O)c2ccc(O)cc2C1=O gave a fold change (FC) [1] of 1.

Work on C[C@H](Nc1c(-c2c(F)cc(OCCCNCC(F)(F)F)cc2F)c(Cl)nc2ncnn12)C(F)(F)F yielded a fold change (FC) [1] of 2.1, a fold change (FC) [7] of 0.6 and a concentration at 1 h [4] of 230 nM. The concentration at 1 h [5] was 160 nM and the BPR [6] was 1.5.

In the case of C[C@H](Nc1c(-c2c(F)cc(OCCCN(C)C)cc2F)c(Cl)nc2ncnn12)C(F)(F)F, the Activity [8] is reported as “Active”, the fold change (FC) [14] is reported as 2 and the fold change (FC) [1] is reported as 9.1. For the same compound, the fold change (FC) [7] was 1.3, the “inhibition (INH)” value [3] was “Not Active” and the concentration at 1 h [4] was 1300 nM. For the same compound, the concentration at 1 h [5] was 4900 nM, the Kp at 1 h [9] was 0.37 and the Kp uu at 1 h [10] was 0.09.

For COc1ccc(CCN(C)CCCC(C#N)(c2ccc(OC)c(OC)c2)C(C)C)cc1OC (configuration not stated), the “inhibition (INH)” value [3] was “Active”.

Compound C[C@H](Nc1c(-c2c(F)cc(OCCCN)cc2F)c(Cl)nc2ncnn12)C(F)(F)F has a fold change (FC) [14] of 4.2, a fold change (FC) [1] of 26.5 and a fold change (FC) [7] of 3.4. It also gave a concentration at 1 h [4] of 40 nM, a concentration at 1 h [5] of 1300 nM and a BPR [6] of 0.03.

Fc1cc(F)c(-c2c(Cl)nc(-c3cnccn3)nc2NCC(F)(F)F)c(F)c1 gave a fold change (FC) [1] of 1.5.

In the case of C[C@H](Nc1c(-c2c(F)cc(F)cc2F)c(Cl)nc2ncnn12)C(F)(F)F, the fold change (FC) [1] is reported as 1.3, the fold change (FC) [7] is reported as 0.4 and the concentration at 1 h [4] is reported as 2400 nM. It also gave a concentration at 1 h [5] of 2800 nM and a BPR [6] of 0.8.
